The values below come from ChEMBL document CHEMBL5661977, “BI 6727, a Polo-like kinase inhibitor with improved pharmacokinetic profile and broad antitumor activity” (Clin Cancer Res, 2009).

SMILES strings stand for the structures. The source made the active and inactive calls.

Data set [1] concerns HCT-116. Kind of data set: Antimitotic activity against human HCT-116 cells assessed as inhibition of cell proliferation incubated for 72 hrs by Alamar blue based fluorescence spectrophotometric analysis. In kind it is functional. The note with it: HCT-116, 72 h. The method in brief:
(§1)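 Cancer cell lines were cultured per supplier instructions and exposed to various inhibitor concentrations for 72 h. Growth was read as Alamar blue conversion by fluorescence. EC50 (50% growth inhibition) was extrapolated from the dose-response curve fit.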

Another data set deals with BRO melanoma cell line. Kind of data set: Antimitotic activity against human BRO melanoma cell line assessed as inhibition of cell proliferation incubated for 72 hrs by Alamar blue based fluorescence spectrophotometric analysis. In kind it is functional. Background: The colour change of resazurin is a common sign of viable cells or microbes.
In the next data set the test system is HL-60. Briefly: Antimitotic activity against human HL-60 cells assessed as inhibition of cell proliferation incubated for 72 hrs by Alamar blue based fluorescence spectrophotometric analysis. The note with it: HL-60, 72 h. In kind it is functional. In outline: as §1
In a further data set the test system is THP-1. Briefly: Antimitotic activity against human THP-1 cells assessed as inhibition of cell proliferation incubated for 72 hrs by Alamar blue based fluorescence spectrophotometric analysis. The note with it: THP-1, 72 h. In kind it is functional. The method in brief:
as §1

A further data set has as its system Raji. Briefly: Antimitotic activity against human Raji cells assessed as inhibition of cell proliferation incubated for 72 hrs by Alamar blue based fluorescence spectrophotometric analysis. Type of data set: functional. In outline:
as §1

Data set [2] concerns NCI-H460. Briefly: Antimitotic activity against human NCI-H460 cells assessed as accumulation of monopolar spindles at 100 nmol/L incubated for 24 hrs by immunofluorescence analysis. In kind it is functional, cell-based. The method in brief:
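NCI-H460 cells on chamber slides were treated next day for 24 h with inhibitor or 0.1% DMSO vehicle. They were fixed and permeabilized with 4% formaldehyde/Triton X-100 for 5 min at RT, then stained with anti-tubulin and anti-phospho-Ser10 histone H3 (1:500 in PBS/2% BSA) plus DAPI 0.05 µg/mL. Imaged by fluorescence microscopy.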

Data set [3] has as its system NCI-H460. Kind of data set: Antimitotic activity against human NCI-H460 cells assessed as increase in the sub-G1 phase at 100 nmol/L incubated for 48 hrs by PI staining based flow cytometric analysis. In kind it is functional, cell-based. The method in brief: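 Log-phase NCI-H460 cells were treated with 0.1% DMSO or inhibitor (dose series for 24 h; 100 nmol/L time course at 0, 24, 48, 72 h). Cells were fixed in 80% ethanol, permeabilized with 0.25% Triton X-100 for 5 min, then given 0.1% RNase plus 10 µg/mL propidium iodide for 20 min at RT. DNA content was read by flow cytometry.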

Data set [4] in a line: Half life in Wistar rat at 10 mg/kg, iv by HPLC-MS/MS analysis. In kind it is ADME, organism-based. The note with it: in vivo. The method in brief: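 Male Wistar Crl:WI (Han) rats, n = 4, given a single 5-min i.v. infusion. BI 6727 measured in EDTA plasma at various times after the infusion started, by HPLC-MS/MS with internal standard. Parameters came from noncompartmental analysis. Terminal half-life was taken from the last two time points after i.v. dosing.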

The nature of data set [5]: Cmax in Wistar rat at 30 mg/kg, po by HPLC-MS/MS analysis. The note with it: in vivo. In kind it is ADME, organism-based. The method in brief:
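Single oral gavage of BI 6727 suspended in 0.5% hydroxyethyl-cellulose (10 mL/kg) to female nude mice or male Wistar rats. EDTA plasma levels measured over time by HPLC-MS/MS with internal standard. AUC0-24 by trapezoidal rule. Parameters from noncompartmental analysis.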

The nature of data set [6]: Volume of distribution at steady state in BomTac:NMRI-Foxn1nu mouse at 35 mg/kg, iv by HPLC-MS/MS analysis. In kind it is ADME, organism-based. The note with it: in vivo, read-out: Vdss. The method in brief: (§2)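 Female nude mice, n = 3, single i.v. dose (vehicle 0.1 N HCl diluted with 0.9% NaCl, 10 mL/kg). BI 6727 measured in EDTA plasma at several times by HPLC-MS/MS with internal standard. Parameters came from noncompartmental analysis. Terminal half-life was taken from the last two time points after i.v. dosing.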

A short description of data set [7]: Half life in BomTac:NMRI-Foxn1nu mouse at 35 mg/kg, iv by HPLC-MS/MS analysis. In kind it is ADME, organism-based. The note with it: in vivo. The method in brief: as §2
Data set [8] has as its system HCT-116. Briefly: Antitumor activity against human HCT-116 cells xenografted in BomTac:NMRI-Foxn1nu mouse assessed as T/C at 50 mg/kg, po administered once a week upto 6 weeks relative to control. Type of data set: functional. The method in brief: (§3)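 Female nude mice bore s.c. HCT 116 (2×10^6 cells), NCI-H460 (1×10^6 cells) or serially transplanted CXB1 tumor pieces. At ~50–100 mm³, mice were randomized into groups of 10 and dosed i.v. (0.1 N HCl/saline) or by gavage (0.5% hydroxyethyl-cellulose) at 10 mL/kg. Calipers read thrice weekly, volume = length×width²×π/6. T/C from median volumes on the last day.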

Data set [9] has as its system HCT-116. Briefly: Antitumor activity against human HCT-116 cells xenografted in BomTac:NMRI-Foxn1nu mouse assessed as T/C at 7 mg/kg, po administered daily upto 6 weeks relative to control. Type of data set: functional. The method in brief:
as §3
(Xenograft models place foreign cells or tissue in a host animal.)

Data set [10] has as its system NCI-H460. Kind of data set: Antitumor activity against human NCI-H460 cells xenografted in BomTac:NMRI-Foxn1nu mouse assessed as T/C at 10 mg/kg, po administered daily upto 6 weeks relative to control. Type of data set: functional. In outline: as §3
Data set [11] in a line: AUC (0 to 24 hrs) in human HCT-116 cells xenografted in BomTac:NMRI-Foxn1nu mouse at 25 mg/kg, iv administered twice a week upto 6 weeks by HPLC-MS/MS analysis. Type of data set: ADME, organism-based. The note with it: in vivo, 1008 h.
Data set [12] is described as follows: AUC (0 to 24 hrs) in human HCT-116 cells xenografted in BomTac:NMRI-Foxn1nu mouse at 20 mg/kg, iv administered twice a week upto 6 weeks by HPLC-MS/MS analysis. In kind it is ADME, organism-based. The note with it: in vivo, 1008 h.
Data set [13] can be described thus: AUC (0 to 24 hrs) in human NCI-H460 cells xenografted in BomTac:NMRI-Foxn1nu mouse at 10 mg/kg, po administered daily upto 6 weeks by HPLC-MS/MS analysis. The note with it: in vivo, 1008 h. Type of data set: ADME, organism-based.
The test system of data set [14] is HCT-116. Briefly: Antitumor activity against human HCT-116 cells xenografted in BomTac:NMRI-Foxn1nu mouse assessed as tumor growth delay at 20 mg/kg, iv administered twice a week on consecutive days. Type of data set: functional, organism-based. In outline: as §3
The subject of data set [15] is HCT-116. Kind of data set: Antitumor activity against human HCT-116 cells xenografted in BomTac:NMRI-Foxn1nu mouse assessed as tumor regression at 25 mg/kg, iv administered twice a week on consecutive days. In kind it is functional, organism-based. The method in brief:
as §3

Data set [16] has as its system HCT-116. Kind of data set: Antitumor activity against human HCT-116 cells xenografted in BomTac:NMRI-Foxn1nu mouse assessed as early apoptosis at 40 mg/kg, iv 24 hrs after administration by tunel staining based immunohistochemistry analysis. In kind it is functional, organism-based. In outline:
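Female nude mice bore s.c. HCT 116 tumors (~200 mm³) and received a single i.v. 40 mg/kg dose or vehicle (n=3 per group per time). Tumor, small intestine and large intestine were taken at 6, 24 and 48 h. Frozen sections were stained for pSer10 histone H3 (immunoperoxidase) or by TUNEL. Positive area was calculated as % of tumor cell area; Student's t test.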

Data set [17] in a line: Drug uptake in human HCT-116 cells xenografted in BomTac:NMRI-Foxn1nu mouse at 35 mg/kg, iv measured after 8 hrs by HPLC-MS/MS analysis. In kind it is ADME, organism-based, Neoplasm. The note with it: tumour (HCT-116 xenograft). In outline:
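Female nude mice bearing s.c. HCT 116 xenografts (2 × 10⁶ cells), n = 3 per time point, given a single i.v. dose. Tumor, organs and EDTA plasma collected at 1, 8, 24, 48, 96 and 168 h. Tissue extracts and plasma analysed by HPLC-MS/MS. Tissue nmol/mg converted to nmol/L assuming density 1.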

What is called EC50 is the concentration giving half of the maximal effect. As a reminder, the half-life is the time needed for the level to fall by half in the phase considered. Broadly, the Cmax is the highest concentration seen after dosing. The term T/C denotes the result in the treated group divided by that in the control group, in per cent. In general, AUC refers to the area under the concentration-time curve, a measure of exposure. With `CC[C@@H]1C(=O)N(C)c2cnc(Nc3ccc(C(=O)N[C@H]4CC[C@H](N5CCN(CC6CC6)CC5)CC4)cc3OC)nc2N1C(C)C` [VOLASERTIB], the EC50 with HCT-116 [1] came to 23 nM; with BRO melanoma cell line, 11 nM; in the data set with HL-60, 32 nM; with THP-1 it was 36 nM; with Raji, 37 nM. In addition, the result in the data set with NCI-H460 [2], with NCI-H460 [3], in the data set with HCT-116 [14], in the data set with HCT-116 [15] and in the data set on HCT-116 [16] was Active. For the same molecule, the half-life in [4] is 54 h; in data set [7], 46 h. The Cmax in [5] stood at 2.2 µM. Moreover, the Vd in [6] was determined as 7.6 L/kg. The values for the T/C in the data set on HCT-116 [8], with HCT-116 [9] and in the data set on NCI-H460 [10] were 2%, 3% and 6%, respectively. The AUC in [11] was determined as 75 µM·h; in [12], 66 µM·h; in data set [13], 61 µM·h. Also, in data set [17], the concentration at 8 h worked out at 32 µM.
